Data published in ChEMBL document CHEMBL4689842, “EUbOPEN Chemogenomics Library wave 1” (2021).

System: Fibroblast
Assay: Multiplex assay against human fibroblast
Assay type: toxicity, cell-based
Outline: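 Hoechst33342, BioTracker Green Microtubule Cytoskeleton Dye, MitoTracker Red and Annexin V Alexa Fluor 680 were added to live cells at seeding, and imaging on a CQ1 microscope at 37°C and 5% CO2 followed compound addition. Gating by CellPathfinder machine learning separated cells into Hoechst high-intensity objects or normal cells, then normal cells into healthy, pyknosed or fragmented nuclei, then pyknosed cells into mitotic or apoptotic. Per cents of healthy-nucleus cells are reported for the tubulin, mitochondrial-mass and membrane-permeability phenotypes.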

[1] = 12 h, 1 µM, compound concentration 1 uM, replicate 1
[2] = 12 h, 1 µM, compound concentration 1 uM, replicate 2
[3] = 12 h, 10 µM, compound concentration 10 uM, replicate 1
[4] = 12 h, 10 µM, compound concentration 10 uM, replicate 2
[5] = 24 h, 1 µM, compound concentration 1 uM, replicate 1
[6] = 24 h, 1 µM, compound concentration 1 uM, replicate 2
[7] = 24 h, 10 µM, compound concentration 10 uM, replicate 1
[8] = 24 h, 10 µM, compound concentration 10 uM, replicate 2

COC(=N)c1nc2ccc3ncnc(Nc4ccc(OC)cc4F)c3c2s1
Population Apoptotic (%) [1]: 55% | Population Fragmented Nuclei (%) [1]: 30% | Population Healthy Nuclei (%) [1]: 60% | Population Hoechst High Intensity Objects (%) [1]: 17% | Population Membrane Permeable-Phenotype (%) [1]: 3% | Population Mitochondria Different-Phenotype (%) [1]: 3% | Population Mitotic Cells (%) [1]: 44% | Population Normal (%) [1]: 82% | Population Pyknosed Nuclei (%) [1]: 9% | Population Tubulin-Different-Phenotype (%) [1]: 1% | Total Cell Count [1]: 119 | Population Apoptotic (%) [2]: 28% | Population Fragmented Nuclei (%) [2]: 50% | Population Healthy Nuclei (%) [2]: 34% | Population Hoechst High Intensity Objects (%) [2]: 33% | Population Membrane Permeable-Phenotype (%) [2]: 6% | Population Mitochondria Different-Phenotype (%) [2]: 6% | Population Mitotic Cells (%) [2]: 71% | Population Normal (%) [2]: 66% | Population Pyknosed Nuclei (%) [2]: 15% | Population Tubulin-Different-Phenotype (%) [2]: 6% | Total Cell Count [2]: 69 | Population Apoptotic (%) [3]: 76% | Population Fragmented Nuclei (%) [3]: 20% | Population Healthy Nuclei (%) [3]: 60% | Population Hoechst High Intensity Objects (%) [3]: 11% | Population Membrane Permeable-Phenotype (%) [3]: 7% | Population Mitochondria Different-Phenotype (%) [3]: 0% | Population Mitotic Cells (%) [3]: 23% | Population Normal (%) [3]: 88% | Population Pyknosed Nuclei (%) [3]: 18% | Population Tubulin-Different-Phenotype (%) [3]: 1% | Total Cell Count [3]: 238 | Population Apoptotic (%) [4]: 100% | Population Fragmented Nuclei (%) [4]: 57% | Population Healthy Nuclei (%) [4]: 35% | Population Hoechst High Intensity Objects (%) [4]: 30% | Population Membrane Permeable-Phenotype (%) [4]: 5% | Population Mitochondria Different-Phenotype (%) [4]: 5% | Population Mitotic Cells (%) [4]: 0% | Population Normal (%) [4]: 69% | Population Pyknosed Nuclei (%) [4]: 7% | Population Tubulin-Different-Phenotype (%) [4]: 5% | Total Cell Count [4]: 82 | Population Apoptotic (%) [5]: 77% | Population Fragmented Nuclei (%) [5]: 41% | Population Healthy Nuclei (%) [5]: 50% | Population Hoechst High Intensity Objects (%) [5]: 19% | Population Membrane Permeable-Phenotype (%) [5]: 8% | Population Mitochondria Different-Phenotype (%) [5]: 6% | Population Mitotic Cells (%) [5]: 22% | Population Normal (%) [5]: 80% | Population Pyknosed Nuclei (%) [5]: 7% | Population Tubulin-Different-Phenotype (%) [5]: 1% | Total Cell Count [5]: 146 | Population Apoptotic (%) [6]: 42% | Population Fragmented Nuclei (%) [6]: 44% | Population Healthy Nuclei (%) [6]: 36% | Population Hoechst High Intensity Objects (%) [6]: 30% | Population Membrane Permeable-Phenotype (%) [6]: 7% | Population Mitochondria Different-Phenotype (%) [6]: 7% | Population Mitotic Cells (%) [6]: 57% | Population Normal (%) [6]: 69% | Population Pyknosed Nuclei (%) [6]: 18% | Population Tubulin-Different-Phenotype (%) [6]: 14% | Total Cell Count [6]: 55 | Population Apoptotic (%) [7]: 65% | Population Fragmented Nuclei (%) [7]: 20% | Population Healthy Nuclei (%) [7]: 62% | Population Hoechst High Intensity Objects (%) [7]: 13% | Population Membrane Permeable-Phenotype (%) [7]: 5% | Population Mitochondria Different-Phenotype (%) [7]: 2% | Population Mitotic Cells (%) [7]: 34% | Population Normal (%) [7]: 86% | Population Pyknosed Nuclei (%) [7]: 17% | Population Tubulin-Different-Phenotype (%) [7]: 1% | Total Cell Count [7]: 246 | Population Apoptotic (%) [8]: 50% | Population Fragmented Nuclei (%) [8]: 54% | Population Healthy Nuclei (%) [8]: 37% | Population Hoechst High Intensity Objects (%) [8]: 30% | Population Membrane Permeable-Phenotype (%) [8]: 10% | Population Mitochondria Different-Phenotype (%) [8]: 5% | Population Mitotic Cells (%) [8]: 50% | Population Normal (%) [8]: 69% | Population Pyknosed Nuclei (%) [8]: 7% | Population Tubulin-Different-Phenotype (%) [8]: 10% | Total Cell Count [8]: 73
